By inhibition is commonly meant the share of the control response that was lost under treatment. The pIC50 is the negative decadic logarithm of the IC50, by convention in mol/L. A lower pIC50 goes with a high IC50.

pIC50: −log10 of the molar value. Active and inactive are the calls of the source. The rule behind the calls is not given here.

Drawing on ChEMBL document CHEMBL2069190, “Identification of new γ-hydroxybutenolides that preferentially inhibit the activity of mPGES-1” (Bioorg Med Chem, 2012), this text covers inhibition, IC50 and Activity for 13 molecules.

Data set [1] relates to A549. The data set can be described thus: Antiinflammatory activity in human A549 cells assessed as inhibition of IL-1beta-induced mPGES1 expression at 10 uM treated 30 mins prior to IL-1beta challenge measured after 48 hrs by Western blot analysis relative to control. It is filed as functional, cell-based. In outline: (§1)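 A549 cells (DMEM high glucose, 10% heat-inactivated FCS, penicillin/streptomycin, 37 °C, 5% CO2) pre-incubated 30 min with compound or vehicle (DMSO, 0.3%), then IL-1b (2 ng/mL) added. After 48 h, cells lysed; mPGES-1 protein analysed by Western blot with b-actin as loading control. Bands semi-quantified by densitometry as % of uninhibited DMSO control, mean SD, n = 3.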

The test system of data set [2] is A549. The data set can be described thus: Antiinflammatory activity in human A549 cells assessed as inhibition of IL-1beta-induced mPGES1 expression at 1 uM treated 30 mins prior to IL-1beta challenge measured after 48 hrs by Western blot analysis relative to control. It is filed as functional, cell-based. An outline of the steps: as §1
The target in a further data set is T1, Prostaglandin E synthase (Homo sapiens, UniProt O14684).
T1 sequence (O14684 whole entry): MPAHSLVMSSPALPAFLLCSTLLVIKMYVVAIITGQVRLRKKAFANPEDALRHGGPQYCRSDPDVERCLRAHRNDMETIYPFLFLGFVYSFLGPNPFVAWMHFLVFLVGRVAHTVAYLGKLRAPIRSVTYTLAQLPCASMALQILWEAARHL
The data set can be described thus: Inhibition of mPGES-1-mediated PGE2 formation in IL-1beta-stimulated human A549 cells preincubated for 10 mins measured after 1 min by RP-HPLC analysis. Format: cell-based. In outline:
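Microsomes from A549 cells treated 48 h with 1 ng/mL IL-1b, isolated by sonication and differential centrifugation (10,000×g 10 min, 174,000×g 1 h, 4 °C). Diluted in 0.1 M potassium phosphate pH 7.4 with 2.5 mM glutathione. Pre-incubated with compound or vehicle on ice, then 20 µM PGH2 added. PGE2 measured by RP-HPLC as % of DMSO control, mean S.E., n = 3–4.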

The target in data set [3] is T2, Polyunsaturated fatty acid lipoxygenase ALOX12 (Homo sapiens) (UniProt P18054).
T2 sequence (whole entry): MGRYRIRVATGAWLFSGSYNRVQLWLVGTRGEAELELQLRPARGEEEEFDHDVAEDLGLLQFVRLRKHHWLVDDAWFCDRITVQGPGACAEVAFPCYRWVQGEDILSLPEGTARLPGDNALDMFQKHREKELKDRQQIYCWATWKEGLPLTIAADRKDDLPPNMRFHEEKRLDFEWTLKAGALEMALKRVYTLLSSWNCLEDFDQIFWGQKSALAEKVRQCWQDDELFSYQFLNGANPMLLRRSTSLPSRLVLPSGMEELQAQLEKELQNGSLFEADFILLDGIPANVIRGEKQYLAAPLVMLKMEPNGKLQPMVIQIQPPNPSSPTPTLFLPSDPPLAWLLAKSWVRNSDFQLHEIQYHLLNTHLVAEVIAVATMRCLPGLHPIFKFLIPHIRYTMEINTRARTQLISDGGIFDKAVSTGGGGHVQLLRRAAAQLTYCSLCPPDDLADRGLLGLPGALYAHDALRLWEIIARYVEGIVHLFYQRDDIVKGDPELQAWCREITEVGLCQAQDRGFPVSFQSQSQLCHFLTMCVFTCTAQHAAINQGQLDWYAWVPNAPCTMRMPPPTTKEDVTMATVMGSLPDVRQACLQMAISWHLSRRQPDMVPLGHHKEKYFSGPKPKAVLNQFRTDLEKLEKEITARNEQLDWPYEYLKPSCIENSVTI
Kind of data set: Inhibition of 12-lipoxygenase in A23187-stimulated human platelets assessed as reduction of 12(S)-H(P)ETE formation preincubated 15 mins by RP-HPLC analysis.

Data set [4] addresses T3, Prostaglandin G/H synthase 1 (Ovis aries) (UniProt P05979).
T3 sequence (whole entry): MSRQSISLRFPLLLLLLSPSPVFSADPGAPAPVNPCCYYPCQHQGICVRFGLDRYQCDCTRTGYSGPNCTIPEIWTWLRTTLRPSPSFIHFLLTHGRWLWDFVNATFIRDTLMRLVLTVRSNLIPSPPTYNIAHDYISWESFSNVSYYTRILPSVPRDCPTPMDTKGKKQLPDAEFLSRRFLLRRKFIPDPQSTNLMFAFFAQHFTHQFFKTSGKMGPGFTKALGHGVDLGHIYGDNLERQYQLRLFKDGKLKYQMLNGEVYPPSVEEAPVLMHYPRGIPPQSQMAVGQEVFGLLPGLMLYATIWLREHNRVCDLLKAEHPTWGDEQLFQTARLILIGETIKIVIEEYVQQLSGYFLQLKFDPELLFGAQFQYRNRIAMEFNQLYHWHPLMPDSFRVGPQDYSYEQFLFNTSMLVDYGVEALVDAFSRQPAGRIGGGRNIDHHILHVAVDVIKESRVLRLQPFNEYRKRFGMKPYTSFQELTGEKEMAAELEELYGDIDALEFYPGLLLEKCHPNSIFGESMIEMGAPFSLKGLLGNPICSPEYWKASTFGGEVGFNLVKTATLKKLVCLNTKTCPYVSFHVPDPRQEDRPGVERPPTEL
Kind of data set: Inhibition of ovine COX1 at 10 uM preincubated for 5 mins measured after 5 mins.

The target of data set [5] is T4, Prostaglandin G/H synthase 2 (Homo sapiens) (UniProt P35354).
T4 sequence (whole entry): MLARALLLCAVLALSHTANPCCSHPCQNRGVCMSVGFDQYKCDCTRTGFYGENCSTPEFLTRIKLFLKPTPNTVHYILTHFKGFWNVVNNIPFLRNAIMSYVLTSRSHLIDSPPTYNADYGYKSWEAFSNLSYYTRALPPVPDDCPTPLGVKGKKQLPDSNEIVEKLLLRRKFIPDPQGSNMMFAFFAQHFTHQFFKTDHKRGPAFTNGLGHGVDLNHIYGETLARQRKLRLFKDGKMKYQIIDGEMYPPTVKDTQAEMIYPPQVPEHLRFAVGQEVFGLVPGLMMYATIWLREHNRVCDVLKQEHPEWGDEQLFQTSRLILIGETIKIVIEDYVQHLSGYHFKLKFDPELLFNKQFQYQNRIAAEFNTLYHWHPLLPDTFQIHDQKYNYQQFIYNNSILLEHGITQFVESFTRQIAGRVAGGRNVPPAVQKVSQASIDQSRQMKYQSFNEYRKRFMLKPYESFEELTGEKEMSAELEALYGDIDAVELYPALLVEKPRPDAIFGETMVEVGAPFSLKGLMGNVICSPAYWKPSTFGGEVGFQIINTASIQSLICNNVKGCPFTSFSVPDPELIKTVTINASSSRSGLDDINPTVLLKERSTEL
Kind of data set: Inhibition of human COX2 at 10 uM preincubated for 5 mins measured after 5 mins.

Data set [6] in a line: Cytotoxicity against human primary monocytes at 10 uM after 24 hrs by MTT assay. The conditions noted are these: monocyte.
Data set [7] in a line: Cytotoxicity against mouse […] cells at 10 uM after 24 hrs by MTT assay. For orientation: Tetrazolium dyes change colour on reduction, which living cells bring about.
A short description of data set [8]: Inhibition of His-tagged human recombinant cPLA2alpha expressed in baculovirus infected insect sf9 cells assessed as inhibition of arachidonic acid formation after 1 hr by RP-HPLC analysis.
In data set [9] the target is T5, Polyunsaturated fatty acid 5-lipoxygenase (Homo sapiens) (UniProt P09917).
T5 sequence (whole entry): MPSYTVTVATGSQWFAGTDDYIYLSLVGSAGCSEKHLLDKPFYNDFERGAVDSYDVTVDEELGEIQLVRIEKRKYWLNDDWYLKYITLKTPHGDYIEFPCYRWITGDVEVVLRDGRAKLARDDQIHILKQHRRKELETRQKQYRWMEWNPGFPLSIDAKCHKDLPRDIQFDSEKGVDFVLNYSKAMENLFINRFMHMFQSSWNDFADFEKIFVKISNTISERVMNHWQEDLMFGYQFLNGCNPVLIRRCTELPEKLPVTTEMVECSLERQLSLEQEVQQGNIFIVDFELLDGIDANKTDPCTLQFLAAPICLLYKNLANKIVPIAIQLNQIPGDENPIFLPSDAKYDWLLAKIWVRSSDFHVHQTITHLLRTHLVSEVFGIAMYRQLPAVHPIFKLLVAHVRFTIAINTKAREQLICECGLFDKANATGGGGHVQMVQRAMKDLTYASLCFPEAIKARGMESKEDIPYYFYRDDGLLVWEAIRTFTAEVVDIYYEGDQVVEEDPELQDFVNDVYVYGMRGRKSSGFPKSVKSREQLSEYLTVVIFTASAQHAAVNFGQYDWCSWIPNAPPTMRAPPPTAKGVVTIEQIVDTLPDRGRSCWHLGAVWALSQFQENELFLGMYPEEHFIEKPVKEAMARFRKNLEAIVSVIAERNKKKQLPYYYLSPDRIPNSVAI
The data set can be described thus: Inhibition of 5-lipoxygenase in A23187-stimulated human PMNL assessed as inhibition of 15-H(p)ETE formation preincubated 15 mins by RP-HPLC analysis.

In data set [10] the target is T6, Polyunsaturated fatty acid lipoxygenase ALOX15 (Homo sapiens) (UniProt P16050).
T6 sequence (whole entry): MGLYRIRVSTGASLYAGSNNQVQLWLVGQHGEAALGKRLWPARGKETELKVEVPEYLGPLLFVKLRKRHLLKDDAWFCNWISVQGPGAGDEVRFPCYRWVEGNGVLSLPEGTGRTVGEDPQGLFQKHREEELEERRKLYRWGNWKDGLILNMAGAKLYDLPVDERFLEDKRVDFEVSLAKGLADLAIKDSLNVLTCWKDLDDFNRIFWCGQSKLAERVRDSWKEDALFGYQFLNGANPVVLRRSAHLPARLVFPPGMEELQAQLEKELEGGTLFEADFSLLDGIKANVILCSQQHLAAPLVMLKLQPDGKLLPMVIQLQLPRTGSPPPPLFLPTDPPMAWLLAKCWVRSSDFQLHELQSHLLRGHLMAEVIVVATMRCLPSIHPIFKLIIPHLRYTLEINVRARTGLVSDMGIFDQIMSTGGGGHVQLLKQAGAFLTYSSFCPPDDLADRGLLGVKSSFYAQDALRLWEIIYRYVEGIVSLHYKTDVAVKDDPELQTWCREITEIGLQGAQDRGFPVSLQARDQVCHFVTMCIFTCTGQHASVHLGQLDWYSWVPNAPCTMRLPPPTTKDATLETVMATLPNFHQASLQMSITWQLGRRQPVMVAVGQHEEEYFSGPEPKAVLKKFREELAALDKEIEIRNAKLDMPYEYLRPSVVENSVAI
Kind of data set: Inhibition of 15-lipoxygenase in A23187-stimulated human PMNL assessed as inhibition of 15-H(p)ETE formation preincubated 15 mins by RP-HPLC analysis.

Take `O=C1OC(O)C(c2ccc(C(=O)N3CCOCC3)cc2)=C1Br` (stereo not drawn): in the data set on A549 [1], the inhibition result is “inactive”.
For `C[C@@H]1C[C@H]2[C@@H]3CCC4=CC(=O)C=C[C@]4(C)[C@@]3(F)[C@@H](O)C[C@]2(C)[C@@]1(O)C(=O)CO`, the inhibition result with A549 [2] was “Active”.
For the molecule `O=C1OC(O)C(c2cccc(C(=O)NCc3ccccc3)c2)=C1Br` (stereo not drawn), the inhibition result with A549 [1] was “inactive”.
Still for that read-out and setting: the result for `O=C1OC(O)C(c2cccc(C(=O)N3CCCC3)c2)=C1Br` (stereo not drawn) reads “inactive”; that for `O=C1OC(O)C(c2cccc(C(=O)N3CCOCC3)c2)=C1Br` (stereo not drawn), “inactive”.
On to `O=C1OC(O)C(c2ccc(C(=O)N3CCCCC3)cc2)=C1Br` (stereo not drawn), for which the inhibition result in the data set on A549 [1] is “inactive”.
On Prostaglandin E synthase, `O=C1OC(O)C(c2cc3ccccc3s2)=C1Br` (stereo not drawn) had a pIC50 of under 5.00.
Consider `O=C1OC(O)C(c2ccc(C(=O)N3CCCC3)cc2)=C1Br` (stereo not drawn), for which the inhibition entry in the data set on A549 [1] was “inactive”.
Still for that read-out and setting: then `O=C1OC(O)C(c2ccc(C(=O)N3CCNCC3)cc2)=C1Br` (stereo not drawn), with “inactive”.
In the case of `O=C1OC(O)C(c2ccc(C(=O)Nc3ccccc3)cc2)=C1Br` (stereo not drawn), the inhibition result (in data set [3]; in [4]; in data set [5]; in data set [8]; in [10]; in the data set with A549 [1]) was “inactive” throughout. Further, the Activity entry in [6] and in [7] was “Non-toxic” in each case. Further, at Prostaglandin E synthase, the negative logarithm of the IC50 (pIC50) is 6.05. Also, the inhibition in [9] was 22%.
`O=C1OC(O)C(c2cccc(C(=O)N3CCCCC3)c2)=C1Br` (stereo not drawn): the inhibition entry in the data set on A549 [1] was “inactive”.
As to `O=C1OC(O)C(c2ccc(C(=O)NCc3ccccc3)cc2)=C1Br` (stereo not drawn), the pIC50 on Prostaglandin E synthase is 5.25. Besides, the inhibition result with A549 [1] is “inactive”.
As for `O=C1OC(O)C(c2cccc(C(=O)Nc3ccccc3)c2)=C1Br` (stereo not drawn), in the data set on A549 [1], the inhibition entry was “inactive”.
